Data as given in ChEMBL document CHEMBL1275305, “Synthesis and in vitro study of pseudo-peptide thioureas containing α-aminophosphonate moiety as potential antitumor agents” (Eur J Med Chem, 2010).

Legend:
BGC-823 [1] = experiment: Antitumor activity against human BGC823 cells assessed as growth inhibition at 10 uM after 24 hrs by relative to control; assay type: functional; settings: BGC-823, 24 h
Outline: (§1)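 MTT growth-inhibition screen: 2.0×10^4 cells per well incubated with test compound for 24 h at 37 °C under 5% CO2. MTT then added, supernatant discarded and DMSO added. Absorbance read at 595 nm. Three separate experiments, each run in triplicate.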

PC-3 [2] = experiment: Antitumor activity against human PC3 cells assessed as growth inhibition at 10 uM after 24 hrs by relative to control; assay type: functional; settings: PC-3, 24 h; outline: as §1
Bcap37 = experiment: Antitumor activity against human Bcap37 cells assessed as growth inhibition at 10 uM after 24 hrs by relative to control; assay type: functional; settings: Bcap37, 24 h; outline: as §1
PC-3 [3] = experiment: Cytotoxicity against human PC3 cells at 5 uM after 72 hrs by relative to control; assay type: functional; settings: PC-3, 72 h
Outline: (§2)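 Cells grown in RPMI 1640 with 10% FBS and plated at 2×10^3 cells/well. Compounds were taken up in DMSO, diluted in medium and given at 1-100 µM for 72 h. Controls received 0.1% DMSO. MTT was read 4 h later as formazan absorbance at 595 nm. % cytotoxicity was blank-corrected against control, IC50 taken at 50% cell survival. Three experiments, each in triplicate.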

PC-3 [4] = experiment: Cytotoxicity against human PC3 cells after 72 hrs by MTT assay; assay type: functional, cell-based; settings: PC-3, 72 h; outline: as §2
PC-3 [5] = experiment: Cytotoxicity against human PC3 cells at 1 uM after 72 hrs by relative to control; assay type: functional; settings: PC-3, 72 h; outline: as §2
PC-3 [6] = experiment: Cytotoxicity against human PC3 cells at 20 uM after 72 hrs by relative to control; assay type: functional; settings: PC-3, 72 h; outline: as §2
PC-3 [7] = experiment: Cytotoxicity against human PC3 cells at 10 uM after 72 hrs by relative to control; assay type: functional; settings: PC-3, 72 h; outline: as §2
BGC-823 [8] = experiment: Cytotoxicity against human BGC823 cells at 10 uM after 72 hrs by relative to control; assay type: functional; settings: BGC-823, 72 h; outline: as §2
BGC-823 [9] = experiment: Cytotoxicity against human BGC823 cells after 72 hrs by MTT assay; assay type: functional, cell-based; settings: BGC-823, 72 h; outline: as §2
BGC-823 [10] = experiment: Cytotoxicity against human BGC823 cells at 5 uM after 72 hrs by relative to control; assay type: functional; settings: BGC-823, 72 h; outline: as §2
BGC-823 [11] = experiment: Cytotoxicity against human BGC823 cells at 1 uM after 72 hrs by relative to control; assay type: functional; settings: BGC-823, 72 h; outline: as §2
BGC-823 [12] = experiment: Cytotoxicity against human BGC823 cells at 20 uM after 72 hrs by relative to control; assay type: functional; settings: BGC-823, 72 h; outline: as §2

Compound	inhibition at 10 µM (BGC-823 [1])	inhibition at 10 µM (PC-3 [2])	inhibition at 10 µM (Bcap37)	also measured
CCOP(=O)(OCC)C(NC(=S)N[C@@H](Cc1ccccc1)C(=O)NCc1ccccc1F)c1ccccc1 (stereo partly drawn)	30.1%	19.3%	25.9%	–
COc1cccc2c1C(=O)c1c(O)c3c(c(O)c1C2=O)C[C@@](O)(C(=O)CO)C[C@@H]3O[C@H]1C[C@H](N)[C@H](O)[C@H](C)O1 [DOXORUBICIN]	93.8%	–	–	inhibition at 5 µM (PC-3 [3]): 89.4%; IC50 (PC-3 [4]): 3.3 µM; inhibition at 1 µM (PC-3 [5]): 36.4%; inhibition at 20 µM (PC-3 [6]): 100%; inhibition at 10 µM (PC-3 [7]): 98%
CCCOP(=O)(OCCC)C(NC(=S)N[C@H](Cc1ccccc1)C(=O)NCc1ccccc1)c1ccccc1 (stereo partly drawn)	24.4%	30.8%	49.1%	–
CCCOP(=O)(OCCC)C(NC(=S)N[C@@H](Cc1ccccc1)C(=O)NCc1ccc(F)cc1)c1ccccc1 (stereo partly drawn)	21%	56.7%	24%	inhibition at 5 µM (PC-3 [3]): 19.8%; IC50 (PC-3 [4]): 22.1 µM; inhibition at 1 µM (PC-3 [5]): 18.1%; inhibition at 20 µM (PC-3 [6]): 51.2%; inhibition at 10 µM (PC-3 [7]): 28%
CCCOP(=O)(OCCC)C(NC(=S)N[C@@H](Cc1ccccc1)C(=O)NCc1ccccc1)c1ccccc1 (stereo partly drawn)	35.7%	33.5%	35.4%	–
CCCOP(=O)(OCCC)C(NC(=S)N[C@H](Cc1ccccc1)C(=O)NCc1ccc(F)cc1)c1ccccc1 (stereo partly drawn)	53.9%	30.6%	12.6%	–
CCOP(=O)(OCC)C(NC(=S)N[C@@H](Cc1ccccc1)C(=O)NCc1ccccc1)c1ccccc1 (stereo partly drawn)	18.3%	20.1%	16.9%	–
CCCCOP(=O)(OCCCC)C(NC(=S)N[C@H](Cc1ccccc1)C(=O)NCc1ccc(F)cc1)c1ccccc1 (stereo partly drawn)	33.2%	33.6%	35.8%	–
CC(C)OP(=O)(OC(C)C)C(NC(=S)N[C@@H](Cc1ccccc1)C(=O)NCc1ccccc1)c1ccccc1 (stereo partly drawn)	27.9%	50.1%	24.4%	inhibition at 5 µM (PC-3 [3]): 12.8%; IC50 (PC-3 [4]): 19.5 µM; inhibition at 1 µM (PC-3 [5]): 2.7%; inhibition at 20 µM (PC-3 [6]): 50.1%; inhibition at 10 µM (PC-3 [7]): 21.8%
CCOP(=O)(OCC)C(NC(=S)N[C@H](Cc1ccccc1)C(=O)NCc1ccc(F)cc1)c1ccccc1 (stereo partly drawn)	44.5%	32.4%	34%	–
CC(C)OP(=O)(OC(C)C)C(NC(=S)N[C@H](Cc1ccccc1)C(=O)NCc1ccc(F)cc1)c1ccccc1 (stereo partly drawn)	20.8%	34.8%	27%	–
CCCCOP(=O)(OCCCC)C(NC(=S)N[C@H](Cc1ccccc1)C(=O)NCc1ccccc1)c1ccccc1 (stereo partly drawn)	22.7%	21.7%	46.6%	–
CC(C)OP(=O)(OC(C)C)C(NC(=S)N[C@@H](Cc1ccccc1)C(=O)NCc1ccc(F)cc1)c1ccccc1 (stereo partly drawn)	89.1%	58.6%	53.1%	inhibition at 10 µM (BGC-823 [8]): 89.1%; inhibition at 5 µM (PC-3 [3]): 17.3%; IC50 (BGC-823 [9]): 4.7 µM; IC50 (PC-3 [4]): 17.2 µM; inhibition at 1 µM (PC-3 [5]): 15.8%; inhibition at 20 µM (PC-3 [6]): 66.7%; inhibition at 5 µM (BGC-823 [10]): 70.1%; inhibition at 10 µM (PC-3 [7]): 31.4%; inhibition at 1 µM (BGC-823 [11]): 30.6%; inhibition at 20 µM (BGC-823 [12]): 100%
CC(C)OP(=O)(OC(C)C)C(NC(=S)N[C@@H](Cc1ccccc1)C(=O)NCc1ccccc1F)c1ccccc1 (stereo partly drawn)	47.9%	26.8%	44.4%	–
CC(C)OP(=O)(OC(C)C)C(NC(=S)N[C@H](Cc1ccccc1)C(=O)NCc1ccccc1F)c1ccccc1 (stereo partly drawn)	51.6%	14.3%	27.8%	–
CC(C)OP(=O)(OC(C)C)C(NC(=S)N[C@H](Cc1ccccc1)C(=O)NCc1ccccc1)c1ccccc1 (stereo partly drawn)	29%	30.5%	22.9%	–
CCCCOP(=O)(OCCCC)C(NC(=S)N[C@@H](Cc1ccccc1)C(=O)NCc1ccccc1F)c1ccccc1 (stereo partly drawn)	30.1%	22.5%	32.1%	–
CCOP(=O)(OCC)C(NC(=S)N[C@H](Cc1ccccc1)C(=O)NCc1ccccc1F)c1ccccc1 (stereo partly drawn)	30.1%	73.1%	70.2%	inhibition at 5 µM (PC-3 [3]): 45.6%; IC50 (PC-3 [4]): 6.7 µM; inhibition at 1 µM (PC-3 [5]): 4.9%; inhibition at 20 µM (PC-3 [6]): 97.2%; inhibition at 10 µM (PC-3 [7]): 73.1%
CCCOP(=O)(OCCC)C(NC(=S)N[C@@H](Cc1ccccc1)C(=O)NCc1ccccc1F)c1ccccc1 (stereo partly drawn)	11.1%	18.1%	44.7%	–
CCCCOP(=O)(OCCCC)C(NC(=S)N[C@H](Cc1ccccc1)C(=O)NCc1ccccc1F)c1ccccc1 (stereo partly drawn)	30.1%	18%	34%	–
CCCOP(=O)(OCCC)C(NC(=S)N[C@H](Cc1ccccc1)C(=O)NCc1ccccc1F)c1ccccc1 (stereo partly drawn)	11.1%	30.6%	17.2%	–
CCOP(=O)(OCC)C(NC(=S)N[C@@H](Cc1ccccc1)C(=O)NCc1ccc(F)cc1)c1ccccc1 (stereo partly drawn)	22.9%	27.9%	26.1%	–
CCOP(=O)(OCC)C(NC(=S)N[C@H](Cc1ccccc1)C(=O)NCc1ccccc1)c1ccccc1 (stereo partly drawn)	55.7%	56.9%	52.3%	inhibition at 5 µM (PC-3 [3]): 21.2%; IC50 (PC-3 [4]): 11.2 µM; inhibition at 1 µM (PC-3 [5]): 10.4%; inhibition at 20 µM (PC-3 [6]): 73.8%; inhibition at 10 µM (PC-3 [7]): 56.9%
CCCCOP(=O)(OCCCC)C(NC(=S)N[C@@H](Cc1ccccc1)C(=O)NCc1ccccc1)c1ccccc1 (stereo partly drawn)	21.1%	22.8%	34.5%	–
CCCCOP(=O)(OCCCC)C(NC(=S)N[C@@H](Cc1ccccc1)C(=O)NCc1ccc(F)cc1)c1ccccc1 (stereo partly drawn)	26.1%	19.7%	48.4%	–
